Experimental data collected from several papers.
Lines come from different studies, so protocols differ.
Target: Myosin light chain kinase 2, skeletal/cardiac muscle (MYLK2, Homo sapiens, UniProt Q9H1R3)

Compound	test	setting	measurement	result
Cn1nc(C(F)(F)F)cc1-c1cnc(N2CCc3cc(S(=O)(=O)Nc4c(F)cc(Cl)cc4F)cc(N4CCCC4=O)c32)nc1	cell-free assay, competition with immobilised ligand	1 µM	remaining binding	100%
Cc1ccc(NC(=O)c2ccc(CN3CCN(C)CC3)cc2)cc1Nc1nc(-c2cccnc2)cs1	cell-free assay	0.5 µM	remaining signal	98.7%
CNC(=O)c1ccc(Nc2ncc(C(F)(F)F)c(NCc3nccnc3N(C)S(C)(=O)=O)n2)cc1	cell-free assay, competition with immobilised ligand	0.1 µM	remaining binding	63%
O=C(Nc1cnn(-c2csc(C(=O)NC3COC3)c2)c1)Nc1ccccc1Cl	enzyme activity, inhibitor	5 µM	remaining activity	89.9%
O=C1c2ccccc2-c2n[nH]c3cccc1c23	enzyme activity, inhibitor	0.5 µM	activity vs control	22.2%
C=CC(=O)Nc1cc(Nc2nccc(Nc3cc(Cl)c(F)cc3C(C)(C)O)n2)c(OC)cc1N1CC[C@@H](N(C)C)C1	enzyme activity, inhibitor	1 µM	inhibition	-9%
O=C(NCc1ncc(C(F)(F)F)cc1Cl)c1ccc2c(c1)C1(CCS(=O)(=O)CC1)[C@H](C1CC1)N2S(=O)(=O)c1ccc(F)cc1	cell-free assay, competition with immobilised ligand	1 µM	remaining binding	100%
CC/C(=N\NC(=O)NCc1cccc(O)c1)c1ccc(O)c(C)c1O	enzyme activity, inhibitor	0.1 µM	inhibition	6%
COc1cc2c(N3CCN(C(=O)Nc4ccc(OC(C)C)cc4)CC3)ncnc2cc1OCCCN1CCCCC1	cell-free assay	0.5 µM	remaining signal	101%
CCS(=O)(=O)c1cc2cc(C[C@](O)(CC(C)(C)c3ccc(F)cc3C(N)=O)C(F)(F)F)[nH]c2cn1	cell-free assay, competition with immobilised ligand	1 µM	remaining binding	98%
CCCOc1ccc(OC)c(F)c1C(=O)c1ccc(C(=O)N[C@@H]2CNC[C@H]2NC(=O)c2ccc3[nH]ncc3c2)cc1	enzyme activity, inhibitor	10 µM	remaining activity	76%
COc1cc2ncnc(Nc3ccc(Oc4ccccc4)cc3C)c2cc1OC	enzyme activity, inhibitor	1 µM	inhibition	-4%
CN([C@@H]1CCc2c(CC(=O)O)c3cc(S(C)(=O)=O)ccc3n2C1)S(=O)(=O)c1ccc(F)cc1	cell-free assay, competition with immobilised ligand	1 µM	remaining binding	100%
CC(C)(C)c1nc(-c2cccc(NS(=O)(=O)c3c(F)cccc3F)c2F)c(-c2ccnc(N)n2)s1	enzyme activity, inhibitor, radiometric	1 µM	remaining activity	112%
NS(=O)(=O)c1cc(NC(=O)C2(c3ccccc3Cl)CC2)ccc1Oc1cccc(Cl)c1	cell-free assay, competition with immobilised ligand	1 µM	remaining binding	73%
CNC(=O)c1cc(Oc2ccc(NC(=O)Nc3ccc(Cl)c(C(F)(F)F)c3)cc2)ccn1	enzyme activity, inhibitor	10 µM	inhibition	16%
O=C(Nc1cnn(-c2csc(C(=O)NC3COC3)c2)c1)Nc1c(F)cccc1Cl	enzyme activity, inhibitor	5 µM	remaining activity	83.5%
CCN(CC)CCNC(=O)c1c(C)[nH]c(/C=C2\C(=O)Nc3ccc(F)cc32)c1C	enzyme activity, inhibitor	0.3 µM	inhibition	37%
Cc1cnc(NC2CCOCC2)nc1-n1cnc(C(=O)NC(CN)c2cc(F)cc(Cl)c2)c1 (stereo not shown)	enzyme activity, inhibitor, radiometric	1 µM	remaining activity	95%
